ChEMBL document CHEMBL5303300, “EUbOPEN Chemogenomics Library - Multiplex” (2023)
Values joined by “and” are separate entries in the source; they are usually repeats but may differ in a detail not shown here. Equal values may be shown once.

Columns and labels:
U2OS = experiment: Multiplex assay against U2OS; type: toxicity, cell-based; conditions: human, number of replicates 2
Summary of the method: (§1)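 Compound was added to live cells that had been stained at seeding with Hoechst33342, BioTracker Green Microtubule Cytoskeleton Dye, MitoTracker Red and Annexin V Alexa Fluor 680, and imaging followed on a CQ1 microscope at 37°C and 5% CO2. CellPathfinder machine-learning gating divided cells into Hoechst high-intensity objects or normal cells, normal cells into healthy, pyknosed or fragmented nuclei, and pyknosed cells into mitotic or apoptotic. Tubulin, mitochondrial-mass and membrane-permeability phenotypes are per cents of healthy-nucleus cells.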

Fibroblast = experiment: Multiplex assay against human fibroblast; type: toxicity, cell-based; conditions: number of replicates 2; summary of the method: as §1
[1] = 24 h, 1 µM, compound concentration 1 uM
[2] = 24 h, 10 µM, compound concentration 10 uM
[3] = 48 h, 1 µM, compound concentration 1 uM
[4] = 48 h, 10 µM, compound concentration 10 uM
[5] = 12 h, 1 µM, compound concentration 1 uM
[6] = 12 h, 10 µM, compound concentration 10 uM

`CC(C)(C)c1cnc(CSc2cnc(NC(=O)C3CCN(CC(=O)NCCOCCOCCOCCNc4cccc5c4C(=O)N(C4CCC(=O)NC4=O)C5=O)CC3)s2)o1` (centres undefined) was tested, and the “Population Pyknosed Nuclei (%)” value (U2OS; [1]) was 6% and 9%, the “Population Tubulin-Different-Phenotype (%)” value (U2OS; [1]) was 56% and 71% and the “Population Apoptotic (%)” value (U2OS; [2]) was 65% and 93%. The “Population Fragmented Nuclei (%)” value (U2OS; [2]) was 17% and 11%, the “Population Healthy Nuclei (%)” value (U2OS; [2]) was 31% and 25% and the “Population Hoechst High Intensity Objects (%)” value (U2OS; [2]) was 1% and 0%. For the same molecule, the “Population Membrane Permeable-Phenotype (%)” value (U2OS; [2]) was 12% and 14%, the “Population Normal (%)” value (U2OS; [2]) was 98% and 99% and the “Population Pyknosed Nuclei (%)” value (U2OS; [2]) was 50% and 63%. The “Population Tubulin-Different-Phenotype (%)” value (U2OS; [2]) was 81% and 57%, the “Total Cell Count” value (U2OS; [2]) was 52 and 141 and the “Population Fragmented Nuclei (%)” value (U2OS; [3]) was 4%. For the same molecule, the “Population Healthy Nuclei (%)” value (U2OS; [3]) was 85% and 86%, the “Population Hoechst High Intensity Objects (%)” value (U2OS; [3]) was 0% and the “Population Membrane Permeable-Phenotype (%)” value (U2OS; [3]) was 2% and 1%. The “Population Mitochondria Different-Phenotype (%)” value (U2OS; [3]) was 0% and 1%, the “Population Normal (%)” value (U2OS; [3]) was 99% and 100% and the “Population Pyknosed Nuclei (%)” value (U2OS; [3]) was 9%. For the same molecule, the “Population Tubulin-Different-Phenotype (%)” value (U2OS; [3]) was 57% and 77%, the “Population Apoptotic (%)” value (U2OS; [4]) was 96% and 86% and the “Population Fragmented Nuclei (%)” value (U2OS; [4]) was 9% and 19%. The “Population Healthy Nuclei (%)” value (U2OS; [4]) was 11% and 19%, the “Population Hoechst High Intensity Objects (%)” value (U2OS; [4]) was 2% and the “Population Membrane Permeable-Phenotype (%)” value (U2OS; [4]) was 56% and 22%. For the same molecule, the “Population Mitochondria Different-Phenotype (%)” value (U2OS; [4]) was 62% and 22%, the “Population Mitotic Cells (%)” value (U2OS; [4]) was 3% and 13% and the “Population Normal (%)” value (U2OS; [4]) was 97%. For the same molecule, the “Population Pyknosed Nuclei (%)” value (U2OS; [4]) was 78% and 61%, the “Population Tubulin-Different-Phenotype (%)” value (U2OS; [4]) was 75% and 100% and the “Total Cell Count” value (U2OS; [4]) was 141 and 48. The “Population Apoptotic (%)” value (Fibroblast; [5]) was 44% and 47%, the “Population Fragmented Nuclei (%)” value (Fibroblast; [5]) was 8% and 7% and the “Population Healthy Nuclei (%)” value (Fibroblast; [5]) was 70% and 73%. For the same molecule, the “Population Hoechst High Intensity Objects (%)” value (Fibroblast; [5]) was 0%, the “Population Membrane Permeable-Phenotype (%)” value (Fibroblast; [5]) was 2% and 3% and the “Population Mitochondria Different-Phenotype (%)” value (Fibroblast; [5]) was 1% and 0%. For the same molecule, the “Population Mitotic Cells (%)” value (Fibroblast; [5]) was 55% and 52%, the “Population Normal (%)” value (Fibroblast; [5]) was 100% and the “Population Pyknosed Nuclei (%)” value (Fibroblast; [5]) was 21% and 19%. The “Total Cell Count” value (Fibroblast; [5]) was 180 and 189, the “Population Apoptotic (%)” value (Fibroblast; [6]) was 61% and 53% and the “Population Fragmented Nuclei (%)” value (Fibroblast; [6]) was 15% and 23%. For the same molecule, the “Population Healthy Nuclei (%)” value (Fibroblast; [6]) was 47% and 50%, the “Population Hoechst High Intensity Objects (%)” value (Fibroblast; [6]) was 0% and the “Population Membrane Permeable-Phenotype (%)” value (Fibroblast; [6]) was 15% and 27%. The “Population Mitochondria Different-Phenotype (%)” value (Fibroblast; [6]) was 9% and 16%, the “Population Mitotic Cells (%)” value (Fibroblast; [6]) was 38% and 46% and the “Population Normal (%)” value (Fibroblast; [6]) was 100% and 99%. The “Population Pyknosed Nuclei (%)” value (Fibroblast; [6]) was 36% and 25%, the “Population Tubulin-Different-Phenotype (%)” value (Fibroblast; [6]) was 58% and 63% and the “Total Cell Count” value (Fibroblast; [6]) was 107 and 167. The “Population Apoptotic (%)” value (Fibroblast; [1]) was 51% and 77%, the “Population Fragmented Nuclei (%)” value (Fibroblast; [1]) was 7% and 16% and the “Population Healthy Nuclei (%)” value (Fibroblast; [1]) was 71% and 63%. The “Population Hoechst High Intensity Objects (%)” value (Fibroblast; [1]) was 0% and 1%, the “Population Membrane Permeable-Phenotype (%)” value (Fibroblast; [1]) was 5% and 7% and the “Population Mitochondria Different-Phenotype (%)” value (Fibroblast; [1]) was 7% and 1%. For the same molecule, the “Population Mitotic Cells (%)” value (Fibroblast; [1]) was 48% and 22%, the “Population Normal (%)” value (Fibroblast; [1]) was 100% and 98% and the “Population Pyknosed Nuclei (%)” value (Fibroblast; [1]) was 21% and 19%. The “Population Tubulin-Different-Phenotype (%)” value (Fibroblast; [1]) was 25% and 17%, the “Total Cell Count” value (Fibroblast; [1]) was 180 and 184 and the “Population Apoptotic (%)” value (Fibroblast; [2]) was 71% and 72%. The “Population Fragmented Nuclei (%)” value (Fibroblast; [2]) was 17% and 21%, the “Population Healthy Nuclei (%)” value (Fibroblast; [2]) was 50% and 53% and the “Population Hoechst High Intensity Objects (%)” value (Fibroblast; [2]) was 0%. The “Population Membrane Permeable-Phenotype (%)” value (Fibroblast; [2]) was 14% and 13%, the “Population Mitochondria Different-Phenotype (%)” value (Fibroblast; [2]) was 28% and 21% and the “Population Mitotic Cells (%)” value (Fibroblast; [2]) was 28% and 27%. For the same molecule, the “Population Normal (%)” value (Fibroblast; [2]) was 100% and 99%, the “Population Pyknosed Nuclei (%)” value (Fibroblast; [2]) was 31% and 24% and the “Population Tubulin-Different-Phenotype (%)” value (Fibroblast; [2]) was 56% and 58%. For the same molecule, the “Total Cell Count” value (Fibroblast; [2]) was 112 and 153, the “Population Apoptotic (%)” value (Fibroblast; [3]) was 62% and 71% and the “Population Fragmented Nuclei (%)” value (Fibroblast; [3]) was 8% and 9%. For the same molecule, the “Population Healthy Nuclei (%)” value (Fibroblast; [3]) was 58% and 63%, the “Population Hoechst High Intensity Objects (%)” value (Fibroblast; [3]) was 0% and the “Population Membrane Permeable-Phenotype (%)” value (Fibroblast; [3]) was 16% and 8%. The “Population Mitochondria Different-Phenotype (%)” value (Fibroblast; [3]) was 7% and 0%, the “Population Mitotic Cells (%)” value (Fibroblast; [3]) was 37% and 28% and the “Population Normal (%)” value (Fibroblast; [3]) was 100%. For the same molecule, the “Population Pyknosed Nuclei (%)” value (Fibroblast; [3]) was 32% and 27%, the “Population Tubulin-Different-Phenotype (%)” value (Fibroblast; [3]) was 34% and 15% and the “Total Cell Count” value (Fibroblast; [3]) was 178 and 166. For the same molecule, the “Population Apoptotic (%)” value (Fibroblast; [4]) was 83% and 78%, the “Population Fragmented Nuclei (%)” value (Fibroblast; [4]) was 18% and 26% and the “Population Healthy Nuclei (%)” value (Fibroblast; [4]) was 45% and 50%. The “Population Hoechst High Intensity Objects (%)” value (Fibroblast; [4]) was 0%, the “Population Membrane Permeable-Phenotype (%)” value (Fibroblast; [4]) was 9% and 13% and the “Population Mitotic Cells (%)” value (Fibroblast; [4]) was 16% and 21%. For the same molecule, the “Population Normal (%)” value (Fibroblast; [4]) was 100% and 99%, the “Population Pyknosed Nuclei (%)” value (Fibroblast; [4]) was 36% and 23% and the “Population Tubulin-Different-Phenotype (%)” value (Fibroblast; [4]) was 44% and 63%. For the same molecule, the “Total Cell Count” value (Fibroblast; [4]) was 115 and 158.
